Tests used:
[1] = Tmax in HIV-negative human at 300 mg, po administered every 12 hrs; type: ADME, organism-based; conditions: in vivo
Procedure, shortened: (§1)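 Healthy HIV-negative volunteers, open-label sequential periods at steady state. […] Plasma (EDTA) drawn predose and 1–12 h (plus 24 h) on last day of period. Atazanavir measured by HPLC-UV 212 nm, linear 25–20,000 ng/ml. Noncompartmental analysis; AUC24 taken as doubled AUC12.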

[2] = AUC (24 hrs) in HIV-negative human at 300 mg, po administered every 12 hrs coadministered with 600 mg of rifampin every 24 hrs; type: ADME, organism-based; design: dose 300 mg, time < 24 hr, route oral; conditions: plasma; procedure, shortened: as §1
Homo sapiens [3] = test: Terminal apparent distribution volume in HIV-negative human serum at 300 mg, po administered every 12 hrs coadministered with 600 mg of rifampin every 24 hrs; type: ADME, organism-based; conditions: in vivo; procedure, shortened: as §1
Homo sapiens [4] = test: Toxicity in HIV-negative human assessed as hemoglobin level at 300 mg, po administered every 12 hrs; type: organism-based; conditions: in vivo
[5] = AUC (12 hrs) in HIV-negative human at 300 mg, po administered every 12 hrs coadministered with 600 mg of rifampin every 24 hrs; type: ADME, organism-based; design: dose 300 mg, time < 12 hr, route oral; conditions: plasma; procedure, shortened: as §1
Homo sapiens [6] = test: Toxicity in human with six gilbert's genotype heterozygotes assessed as bilirubin level at 300 mg, po administered every 12 hrs; type: organism-based; conditions: in vivo
Homo sapiens [7] = test: Terminal apparent distribution volume in HIV-negative human serum at 300 mg, po administered every 12 hrs; type: ADME, organism-based; conditions: in vivo; procedure, shortened: as §1
Homo sapiens [8] = test: Toxicity in human with two gilbert's genotype homozygotes assessed as bilirubin level at 300 mg, po administered every 12 hrs; type: organism-based; conditions: in vivo
Homo sapiens [9] = species: Homo sapiens; test: Toxicity in HIV-negative human assessed as grade 3 fatigue; type: organism-based; conditions: in vivo
[10] = Tmax in HIV-negative human at 400 mg, po administered every 12 hrs coadministered with 600 mg of rifampin every 24 hrs; type: ADME, organism-based; conditions: in vivo; procedure, shortened: as §1
Homo sapiens [11] = test: Terminal apparent distribution volume in HIV-negative human serum at 400 mg, po administered every 12 hrs coadministered with 600 mg of rifampin every 24 hrs; type: ADME, organism-based; conditions: in vivo; procedure, shortened: as §1
Homo sapiens [12] = test: Toxicity in HIV-negative human assessed as creatinine levels at 300 mg, po administered every 12 hrs; type: organism-based; conditions: in vivo
Homo sapiens [13] = test: Toxicity in HIV-negative human assessed as bilirubin level at 300 mg, po administered every 12 hrs administered every 12 hrs coadministered with 600 mg of rifampin every 24 hrs; type: organism-based; conditions: in vivo
Procedure, shortened: (§2)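 Serum bilirubin measured at commercial laboratories as a safety test during steady-state dosing periods in healthy HIV-negative volunteers.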

[14] = Apparent oral clearance in HIV-negative human serum at 300 mg, po administered every 12 hrs coadministered with […] every 24 hrs; type: ADME, organism-based
[15] = AUC (24 hrs) in HIV-negative human at 300 mg coadministered with 100 mg of ritonavir every 24 hrs; type: ADME, organism-based; design: dose 300 mg, time < 24 hr; conditions: plasma
Homo sapiens [16] = test: Toxicity in HIV-negative human assessed as hemoglobin level at 300 mg, po administered every 12 hrs administered every 12 hrs coadministered with 600 mg of rifampin every 24 hrs; type: organism-based; conditions: in vivo
[17] = Apparent oral clearance in HIV-negative human serum at 300 mg, po administered every 12 hrs; type: ADME, organism-based; procedure, shortened: as §1
[18] = Drug level in HIV-negative human serum at 300 mg, po administered every 12 hrs coadministered with 600 mg of rifampin every 24 hrs measured at 12 hrs; type: ADME, organism-based
Procedure, shortened: (§3)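 Steady-state atazanavir level 12 h after morning dose, sampled before the evening dose and read directly from observed data. […] Plasma measured by HPLC-UV at 212 nm after tert-butyl methyl ether extraction. Linear range 25–20,000 ng/ml.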

[19] = Cmax in HIV-negative human at 300 mg coadministered with 100 mg of ritonavir every 24 hrs; type: ADME, organism-based; design: dose 300 mg; conditions: in vivo
[20] = AUC (24 hrs) in HIV-negative human at 400 mg, po administered every 12 hrs coadministered with 600 mg of rifampin every 24 hrs; type: ADME, organism-based; design: dose 400 mg, time < 24 hr, route oral; conditions: plasma; procedure, shortened: as §1
[21] = Drug level in HIV-negative human serum at 300 mg, po administered every 12 hrs measured at 12 hrs; type: ADME, organism-based; procedure, shortened: as §3
Homo sapiens [22] = test: Toxicity in HIV-negative human assessed as alanine aminotransferase levels at 300 mg, po administered every 12 hrs administered every 12 hrs coadministered with 600 mg of rifampin every 24 hrs; type: organism-based; conditions: in vivo
Homo sapiens [23] = test: Toxicity in HIV-negative human assessed as alanine aminotransferase levels at 400 mg, po administered every 12 hrs coadministered with 600 mg of rifampin every 24 hrs; conditions: in vivo
[24] = AUC (24hrs) in HIV-negative human at 400 mg administered every 24 hrs; type: ADME, organism-based; conditions: plasma
[25] = AUC (12 hrs) in HIV-negative human at 300 mg, po administered every 12 hrs; type: ADME, organism-based; design: time < 12 hr, dose 300 mg, route oral; conditions: plasma; procedure, shortened: as §1
[26] = Cmax in HIV-negative human at 300 mg, po administered every 12 hrs; type: ADME, organism-based; design: dose 300 mg, route oral; conditions: in vivo; procedure, shortened: as §1
Homo sapiens [27] = test: Toxicity in gilbert's genotype lacking human assessed as bilirubin level at 300 mg, po administered every 12 hrs; type: organism-based; conditions: in vivo
Homo sapiens [28] = test: Toxicity in HIV-negative human assessed as bilirubin level at 300 mg, po administered every 12 hrs; type: organism-based; conditions: in vivo; procedure, shortened: as §2
Homo sapiens [29] = test: Toxicity in HIV-negative human assessed as hemoglobin level at 400 mg, po administered every 12 hrs coadministered with 600 mg of rifampin every 24 hrs; conditions: in vivo
Homo sapiens [30] = test: Toxicity in HIV-negative human assessed as bilirubin level at 400 mg, po administered every 12 hrs coadministered with 600 mg of rifampin every 24 hrs; conditions: in vivo
[31] = Apparent oral clearance in HIV-negative human serum at 300 mg, po administered every 12 hrs coadministered with 600 mg of rifampin every 24 hrs; type: ADME, organism-based; procedure, shortened: as §1
[32] = Half life in HIV-negative human at 400 mg, po administered every 12 hrs coadministered with 600 mg of rifampin every 24 hrs; type: ADME, organism-based; conditions: in vivo; procedure, shortened: as §1
[33] = Cmax in HIV-negative human at 400 mg administered every 24 hrs; type: ADME, organism-based; design: dose 400 mg; conditions: in vivo
[34] = AUC (24 hrs) in HIV-negative human at 300 mg, po administered every 12 hrs; type: ADME, organism-based; design: dose 300 mg, time < 24 hr, route oral; conditions: plasma; procedure, shortened: as §1
[35] = Cmax in HIV-negative human at 400 mg, po administered every 12 hrs coadministered with 600 mg of rifampin every 24 hrs; type: ADME, organism-based; design: dose 400 mg, route oral; conditions: in vivo; procedure, shortened: as §1
Homo sapiens [36] = test: Toxicity in HIV-negative human assessed as creatinine levels at 300 mg, po administered every 12 hrs administered every 12 hrs coadministered with 600 mg of rifampin every 24 hrs; type: organism-based; conditions: in vivo
Homo sapiens [37] = test: Toxicity in HIV-negative human assessed as alanine aminotransferase levels at 300 mg, po administered every 12 hrs; type: organism-based; conditions: in vivo
[38] = Half life in HIV-negative human at 300 mg, po administered every 12 hrs; type: ADME, organism-based; conditions: in vivo; procedure, shortened: as §1
[39] = Tmax in HIV-negative human at 300 mg, po administered every 12 hrs coadministered with 600 mg of rifampin every 24 hrs; type: ADME, organism-based; conditions: in vivo; procedure, shortened: as §1
[40] = AUC (12 hrs) in HIV-negative human at 400 mg, po administered every 12 hrs coadministered with 600 mg of rifampin every 24 hrs; type: ADME, organism-based; design: dose 400 mg, time < 12 hr, route oral; conditions: plasma; procedure, shortened: as §1
[41] = Cmax in HIV-negative human at 300 mg, po administered every 12 hrs coadministered with 600 mg of rifampin every 24 hrs; type: ADME, organism-based; design: dose 300 mg, route oral; conditions: in vivo; procedure, shortened: as §1
Homo sapiens [42] = test: Toxicity in HIV-negative human assessed as creatinine levels at 400 mg, po administered every 12 hrs coadministered with 600 mg of rifampin every 24 hrs; conditions: in vivo
[43] = Half life in HIV-negative human at 300 mg, po administered every 12 hrs coadministered with 600 mg of rifampin every 24 hrs; type: ADME, organism-based; conditions: in vivo; procedure, shortened: as §1
[44] = Drug level in HIV-negative human serum at 400 mg, po administered every 12 hrs coadministered with 600 mg of rifampin every 24 hrs measured at 12 hrs; type: ADME, organism-based; procedure, shortened: as §3

Tmax [1]: 3.2 h | AUC at 24 h [2]: 10300 ng·h/mL | Vbeta (Homo sapiens [3]): 252 L | AUC at 12 h [5]: 5100 ng·h/mL | Vbeta (Homo sapiens [7]): 78 L | Tmax [10]: 2.9 h | Vbeta (Homo sapiens [11]): 171 L | CL/F [14]: 808 mL/min | AUC at 24 h [15]: 61400 ng·h/mL | CL/F [17]: 202 mL/min | concentration at 12 h [18]: 44 ng/mL | Cmax [19]: 6130 ng/mL | AUC at 24 h [20]: 19600 ng·h/mL | concentration at 12 h [21]: 811 ng/mL | AUC at 24 h [24]: 29300 ng·h/mL | AUC at 12 h [25]: 23800 ng·h/mL | Cmax [26]: 3910 ng/mL | CL/F [31]: 1390 mL/min | half-life [32]: 2.4 h | Cmax [33]: 5200 ng/mL | AUC at 24 h [34]: 47600 ng·h/mL | Cmax [35]: 2360 ng/mL | half-life [38]: 5.1 h | Tmax [39]: 2.7 h | AUC at 12 h [40]: 9800 ng·h/mL | Cmax [41]: 1430 ng/mL | half-life [43]: 2.2 h | concentration at 12 h [44]: 113 ng/mL
SMILES: COC(=O)N[C@H](C(=O)N[C@@H](Cc1ccccc1)[C@@H](O)CN(Cc1ccc(-c2ccccn2)cc1)NC(=O)[C@@H](NC(=O)OC)C(C)(C)C)C(C)(C)C [ATAZANAVIR]
Activity (Homo sapiens [4]): Non-toxic | Activity (Homo sapiens [6]): 4.1 mg/dL | Activity (Homo sapiens [8]): 5 mg/dL | Activity (Homo sapiens [9]): 7% | Activity (Homo sapiens [12]): Non-toxic | Activity (Homo sapiens [13]): Non-toxic | Activity (Homo sapiens [16]): Non-toxic | Activity (Homo sapiens [22]): Non-toxic | Activity (Homo sapiens [23]): Non-toxic | Activity (Homo sapiens [27]): 2.6 mg/dL | Activity (Homo sapiens [28]): Toxic | Activity (Homo sapiens [29]): Non-toxic | Activity (Homo sapiens [30]): Non-toxic | Activity (Homo sapiens [36]): Non-toxic | Activity (Homo sapiens [37]): Non-toxic | Activity (Homo sapiens [42]): Non-toxic

From ChEMBL document CHEMBL1143406 (Antimicrob Agents Chemother, 2007)
